This is one part of a sample in which hits are shown more often than they occur.
T cruzi growth-1: T. cruzi intracellular proliferation inhibitors, primary screen, cell-based, beta-gal Tulahuen parasites, NIH3T3 host, luminescence; inhibition, % at 8.34 µM; 5.9% of 77,000 active; T. cruzi beta-gal in NIH3T3, GalScreen luminescence, 90 h;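 active = mean inhibition above about 93%, with at least 55% of replicates each passing it, limit read from the data, passing the limit was not always enough; inconclusive = only one of those two conditions holds; inactive = neither condition holds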
IDH1 R132H inh: inhibitors of IDH1 R132H reductase, primary screen, biochemical, plate reader, single point. Isocitrate dehydrogenase [NADP] cytoplasmic (Homo sapiens), O75874. diaphorase/resazurin fluorescence, 60 min. inhibition, % at 10 µM. 0.18% of 70,000 active. AID 624101, 2012; in the data active = inhibition above about 34%; inconclusive = no clear call, values can overlap the other calls; inactive = below about 11%;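 also: 0% = DMSO and 100% = no enzyme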
Target sequence (O75874 whole entry R132H): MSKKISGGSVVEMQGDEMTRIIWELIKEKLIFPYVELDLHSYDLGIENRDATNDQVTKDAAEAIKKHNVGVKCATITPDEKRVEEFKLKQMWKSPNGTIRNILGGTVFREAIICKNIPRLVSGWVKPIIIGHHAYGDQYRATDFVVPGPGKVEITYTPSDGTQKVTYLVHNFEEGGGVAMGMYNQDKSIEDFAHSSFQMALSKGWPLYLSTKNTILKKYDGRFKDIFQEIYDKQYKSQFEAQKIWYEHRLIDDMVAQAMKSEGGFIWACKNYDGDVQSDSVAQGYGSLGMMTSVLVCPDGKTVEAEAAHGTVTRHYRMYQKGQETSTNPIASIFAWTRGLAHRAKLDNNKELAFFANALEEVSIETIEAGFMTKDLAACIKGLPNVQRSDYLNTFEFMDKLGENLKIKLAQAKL
GASC1 inh: inhibitors of GASC-1 (KDM4C) histone demethylase, primary screen, biochemical, single concentration HTS | inhibition, % at 12.5 µM | GST-KDM4C 2-372, H3K9me3 peptide, LANCE TR-FRET | Lysine-specific demethylase 4C (Homo sapiens), Q9H3R0 | AID 720574, 2013 | 0.15% of 96,000 active;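 active = mean replicate inhibition above about 25%, with at least 55% of replicates also reaching it, limit read from the data, passing the limit was not always enough; inconclusive = only one of those two conditions met; inactive = neither condition met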
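reagent = H3K9me3 peptide substrate, Fe(II), 2-oxoglutarate | system = GST-tagged GASC-1 (JMJD2C) catalytic fragment, aa 2-372 | amount = enzyme final amount 10 nM | read-out = Fall in 671/618 emission ratio as inhibition | medium = HEPES buffer, pH 7.5, plus ascorbate | schedule = 30 min reaction, 60 min detection, RT | measured by = LANCE TR-FRET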
T cruzi growth-2: T. cruzi intracellular proliferation inhibitors, confirmation, cell-based, NIH3T3 host, beta-gal parasite, luminescence, cherry-pick | 72% of 5,600 active | shares compounds with T cruzi growth-1 | inhibition, % at 8.35 µM | T. cruzi beta-gal in NIH3T3, GalScreen luminescence, 90 h | AID 651739, 2012;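 active = mean replicate inhibition above about 95% and at least 55% of replicates individually reaching it, limit read from the data; inconclusive = only one of the two criteria is met; inactive = neither criterion is met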
T cruzi growth-3: inhibitors of intracellular T. cruzi replication, confirmation, NIH3T3 host cells, beta-gal parasites, cherry-pick, set 2 | shares compounds with T cruzi growth-1 | T. cruzi beta-gal in NIH3T3, GalScreen luminescence, 90 h | inhibition, % at 2.09 µM | 21% of 5,600 active | AID 651740, 2012;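 active = mean inhibition above about 95%, with at least 55% of replicates also reaching it, limit read from the data; inconclusive = meets just one of the two conditions; inactive = meets neither condition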;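 also: plate controls were neutral control median for no effect and positive control median for full effect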
3T3 cytotox: cytotoxicity in mouse NIH/3T3 fibroblasts, confirmation, cytotoxicity control for T. cruzi proliferation inhibitor project, cell-based, cherry-pick, single point. NIH/3T3 viability, CellTiter-Glo ATP luminescence, 90 h. cytotoxicity (signal decrease), % at 8.35 µM. shares compounds with T cruzi growth-1. 14% of 5,600 active;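 active = mean signal decrease across replicates above about 35% based on untreated-well scatter, with enough replicates individually passing, limit read from the data; inconclusive = no rule stated though some were filed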;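 also: 0% = median of neutral control wells and 100% = median of positive control wells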
3T3 cytotox 2: NIH/3T3 fibroblast cytotoxicity, confirmation, cytotoxicity control, cell-based, cherry-pick, single point, set 2; inhibition, % at 24.9 µM; shares compounds with T cruzi growth-1; 56% of 5,600 active; NIH/3T3 viability, CellTiter-Glo ATP luminescence, 90 h;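 active = mean loss of cell viability signal at or above a set limit, and enough replicates individually reaching it; inconclusive = meets only the mean limit or only the replicate share; inactive = meets neither condition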;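 also: 0% = median of neutral control wells and 100% = median of positive control wells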
An asterisk follows results filed as active; ? = inconclusive; . = no result shown.

SMILES	T cruzi growth-1	IDH1 R132H inh	GASC1 inh	T cruzi growth-2	T cruzi growth-3	3T3 cytotox	3T3 cytotox 2
CS(=O)(=O)N(CC(=O)Nc1ccc(Cl)c(Cl)c1)c1ccc(Br)cc1	.	0	.	.	.	.	.
O=C(Nc1ccccc1[N+](=O)[O-])c1cc(S(=O)(=O)Nc2ccccc2)c(Cl)cc1Cl	.	0	.	.	.	.	.
O=C(c1cccc(F)c1)N1CCCCN2[C@H](CO)[C@H](c3ccc(-c4ccccc4)cc3)[C@H]2C1	103*	.	0	109*	22	5	88*
Cc1ccc(N2C(=O)C3C4C=CC(CNC(=S)Nc5ccc(Br)cc5)(O4)C3C2=O)cc1 (centres undefined)	.	-1	.	.	.	.	.
C[C@H](CO)N1C[C@H](C)[C@H](CN(C)Cc2ccc(C(F)(F)F)cc2)Oc2ccc(NC(=O)c3ccncc3)cc2CC1=O	66	-1	0	.	.	.	.
C[C@@H]1CN([C@@H](C)CO)C(=O)Cc2cc(NC(=O)Nc3ccc(C(F)(F)F)cc3)ccc2O[C@H]1CN(C)Cc1ccc2c(c1)OCO2	93	0	-2	.	.	.	.
CC(C)C#Cc1ccc2c(c1)O[C@H](CN(C)C(=O)c1ccccc1)[C@H](C)CN([C@H](C)CO)S2(=O)=O	88	-1	0	.	.	.	.
Cc1cccc(OCC(=O)NC(=S)Nc2ccc(C)cc2O)c1	.	0	.	.	.	.	.
COc1ccc(CN(C)C[C@@H]2OCCCC[C@H](C)Oc3ccc(NC(=O)Nc4ccc5c(c4)OCO5)cc3C(=O)N([C@@H](C)CO)C[C@@H]2C)cc1	102*	.	-1	100*	91	68*	80*
CCc1ccccc1NC(=O)CSc1nc2sc3c(c2c(=O)n1-c1ccccc1)CCC3	.	0	.	.	.	.	.
COc1ccccc1NC(=O)C(Cc1ccccc1)N1C(=O)C2C3C=CC(C3)C2C1=O (centres undefined)	.	0	.	.	.	.	.
CCc1cnc(N2[C@@H](C#N)[C@H](c3ccc(C#CCC4CCCC4)cc3)[C@@H]2CO)s1	105*	.	0	108*	?	-7	12
O=C(Nc1ccc(C(F)(F)F)cc1)N[C@H]1CC[C@@H](CCNC(=O)c2ccccc2F)O[C@H]1CO	139*	0	-1	45	31	-14	-4
COc1ccc(Cl)cc1NC(=O)C(C)n1cc([N+](=O)[O-])cn1 (centres undefined)	.	0	.	.	.	.	.
CCC(=O)N1CCCCN2[C@@H](CO)[C@@H](c3ccc(C#Cc4ccccc4F)cc3)[C@@H]2C1	113*	.	-1	102*	65	10	103*
O=C(C1CC1)N1CCCCN2[C@H](CO)[C@@H](c3ccc(-c4cccc(F)c4)cc3)[C@@H]2C1	75	.	5	.	.	.	.
C[C@@H]1CN([C@H](C)CO)S(=O)(=O)c2ccc(C#Cc3ccc(F)cc3)cc2O[C@@H]1CN(C)S(C)(=O)=O	?	1	0	?	59	46*	66*
CN1CCCCN2[C@H](CO)[C@@H](c3ccc(/C=C/c4ccccc4)cc3)[C@H]2C1	59	.	-2	.	.	.	.
CCOC(=O)c1c(NC(=S)NC(=O)c2ccc(OC)c([N+](=O)[O-])c2)sc2c1CCC2	.	0	.	.	.	.	.
C[C@@H]1CCCCO[C@H](CN(C)C(=O)Nc2ccc(F)cc2)[C@H](C)CN([C@@H](C)CO)C(=O)c2cc(NC(=O)c3ccccc3)ccc2O1	86	.	1	.	.	.	.
C[C@@H]1CN([C@H](C)CO)S(=O)(=O)c2ccc(C#Cc3ccc(F)cc3)cc2O[C@H]1CN(C)C	-36	-3	0	.	.	.	.
CS(=O)(=O)N1CCCCN2[C@@H](CO)[C@@H](c3ccc(-c4cccc(C#N)c4)cc3)[C@@H]2C1	-8	.	0	.	.	.	.
C[C@@H]1CN([C@@H](C)CO)S(=O)(=O)c2ccc(-c3cccc(F)c3)cc2O[C@H]1CN(C)C(=O)c1cccc(F)c1	100*	-1	0	98*	85	53*	40*
CC(C)CC#Cc1ccc2c(c1)O[C@@H](CN(C)C(=O)Cc1ccccc1)[C@H](C)CN([C@H](C)CO)S2(=O)=O	129*	-1	2	105*	99*	-12	107*
Cc1ccccc1S(=O)(=O)N1[C@H](CO)[C@@H](c2ccc(C#CC3CC3)cc2)[C@@H]1C#N	89	.	1	.	.	.	.
SMILES	T cruzi growth-1	IDH1 R132H inh	GASC1 inh	T cruzi growth-2	T cruzi growth-3	3T3 cytotox	3T3 cytotox 2
C[C@@H]1CN([C@@H](C)CO)C(=O)c2cc(NC(=O)Nc3cccc4ccccc34)ccc2O[C@@H](C)CCCCO[C@H]1CN(C)Cc1ccc2c(c1)OCO2	121*	1	-2	106*	91	26	105*
C/C=C/c1ccc([C@@H]2[C@@H](CO)N(C(C)=O)[C@H]2CN(CC)C(=O)CC)cc1	101*	.	0	106*	-9	17	33
CC(C)CC#Cc1ccc2c(c1)O[C@@H](CN(C)Cc1ccncc1)[C@H](C)CN([C@H](C)CO)S2(=O)=O	129*	5	4	93	105*	61*	104*
O=C(c1cccc(F)c1)N1CC[C@@H]2[C@H](CO)Nc3ccc(-c4ccccc4F)cc3[C@@H]21	31	.	-3	.	.	.	.
C[C@@H]1CCCCO[C@H](CN(C)C(=O)C2CCCCC2)[C@@H](C)CN([C@H](C)CO)C(=O)c2cc(NS(=O)(=O)c3ccc(Cl)cc3)ccc2O1	60	.	0	.	.	.	.
COC(=O)c1c(NC(=O)C(C)Oc2ccccc2F)sc2c1CCC2 (centres undefined)	.	0	.	.	.	.	.
O=C(CSc1nnc(-c2ccco2)n1-c1ccccc1)Nc1ccnc2ccccc12	.	2	.	.	.	.	.
Cc1cccc(NC(=O)CSc2n[nH]c(-c3ccccc3)n2)c1	.	0	.	.	.	.	.
Cc1noc(C)c1NC(=O)N(C)C[C@@H]1Oc2c(NS(C)(=O)=O)cccc2C(=O)N([C@@H](C)CO)C[C@H]1C	52	2	-2	.	.	.	.
CC=Cc1ccc2n(c1=O)C[C@H]1[C@H](CO)[C@@H](C(=O)NCCC)[C@@H]2N1C(=O)c1ccncc1 (mixture of isomers)	.	.	0	.	.	.	.
C[C@H](CO)N1C[C@H](C)[C@H](CN(C)S(=O)(=O)c2cccs2)OCCCC[C@H](C)Oc2ccc(NC(=O)NC3CCCCC3)cc2C1=O	101*	-1	-1	88	24	22	-6
C[C@@H]1CCCCO[C@H](CN(C)C(=O)Nc2ccc(C(F)(F)F)cc2)[C@@H](C)CN([C@H](C)CO)C(=O)c2cc(NC(=O)Cc3ccccc3)ccc2O1	88	0	0	.	.	.	.
COc1ccccc1-c1ccc([C@H]2[C@@H](CO)N3CCCCN(C(=O)CN4CCOCC4)C[C@H]23)cc1	62	.	2	.	.	.	.
COc1ccc(S(=O)(=O)N(CC(N)=O)C2CCCCC2)cc1OC	.	0	.	.	.	.	.

High-throughput results (PubChem BioAssay)
